# Measurements published in ChEMBL document CHEMBL3580618, “New trisubstituted 1,2,4-triazoles as ghrelin receptor antagonists” (Bioorg Med Chem Lett, 2015).
# Key:
# [1] = molecular target: T1, Growth hormone secretagogue receptor type 1 (Homo sapiens, UniProt Q92847); experiment: Displacement of 125I-[His9]-ghrelin from human GHSR1a expressed in LLC-PK1 cells by competitive binding assay; format: cell-based
# [2] = molecular target: T1, Growth hormone secretagogue receptor type 1; experiment: Antagonist activity at human GSHR1a expressed in mouse LTK cells assessed as inhibition of ghrelin-induced reporter gene expression after 6 hrs by CRE/luciferase reporter gene assay; format: functional, cell-based
# Method in brief: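 Mouse LTK cells stably expressing human GHS-R1a with luciferase reporter under CRE elements and CMV minimal promoter. Cells incubated 6 h with 1 µM rolipram, test compound at various concentrations and saturating ghrelin. Cells then lysed and bioluminescence read. % inhibition: ghrelin-treated cells = 0%, untreated cells = 100%. Quadruplicate points. IC50 from one experiment for weaker compounds, mean of at least two experiments for nanomolar ones.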
# [3] = molecular target: T1, Growth hormone secretagogue receptor type 1; experiment: Antagonist activity at GHSR1a (unknown origin) assessed as inhibition of ghrelin-induced intracellular calcium mobilization; format: functional, cell-based
# Method in brief: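 GHS-R1a-expressing cells; [Ca2+]i mobilization read. Compounds failing to raise calcium above 10% of maximal response (100% = 10^-7 M ghrelin) at 10^-5 M were treated as antagonists. […] One experiment, mean points from quadruplicate measurements.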
# [4] = Retention time of the compound by HPLC analysis; format: physicochemical
# [5] = Retention time of the compound by LC-MS analysis; format: physicochemical
# T1 sequence (Q92847 whole entry): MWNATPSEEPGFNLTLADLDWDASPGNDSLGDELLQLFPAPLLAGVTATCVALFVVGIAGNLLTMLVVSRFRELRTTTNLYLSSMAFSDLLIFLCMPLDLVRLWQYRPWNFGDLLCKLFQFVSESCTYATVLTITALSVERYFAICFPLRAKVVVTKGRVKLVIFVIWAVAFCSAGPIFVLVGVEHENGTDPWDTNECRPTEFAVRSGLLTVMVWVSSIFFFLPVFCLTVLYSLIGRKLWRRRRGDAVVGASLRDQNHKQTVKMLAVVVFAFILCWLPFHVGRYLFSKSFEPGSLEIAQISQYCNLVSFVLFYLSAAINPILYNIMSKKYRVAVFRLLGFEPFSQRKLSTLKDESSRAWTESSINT
Compound,IC50 [1],IC50 [2],IC50 [3],Retention_time [4],Retention_time [5]
COc1ccc(Cn2c(CCc3ccccc3)nnc2[C@@H](Cc2c[nH]c3ccccc23)NC(=O)c2cncc(Br)c2)cc1,0.084 µM,0.222 µM,0.088 µM,1.85 min,1.85 min
COc1ccc(Cn2c(CCc3ccccc3)nnc2[C@@H](Cc2c[nH]c3ccccc23)NC(=O)c2nccc3ccccc23)cc1,0.15 µM,0.073 µM,0.082 µM,1.93 min,1.85 min
COc1ccc(Cn2c(CCc3ccccc3)nnc2[C@H](N)Cc2c[nH]c3ccccc23)cc1,> 1 µM,–,–,–,–
COc1ccc(Cn2c(CCc3ccccc3)nnc2[C@@H](Cc2c[nH]c3ccccc23)NC(=O)c2ncc(F)cc2F)cc1,0.004 µM,0.0028 µM,0.0046 µM,1.82 min,1.65 min
COc1ccc(Cn2c(CCc3ccccc3)nnc2[C@@H](Cc2c[nH]c3ccccc23)NC(=O)c2cc3ccccc3cn2)cc1,0.1 µM,0.126 µM,0.404 µM,1.9 min,1.87 min
COc1ccc(Cn2c(CCc3ccccc3)nnc2[C@@H](Cc2c[nH]c3ccccc23)NC(=O)c2ccc(N3CCCC3)cn2)cc1,0.065 µM,1.21 µM,2.11 µM,1.76 min,1.8 min
COc1ccc(Cn2c(CCc3ccccc3)nnc2[C@@H](Cc2c[nH]c3ccccc23)NC(=O)c2cccc(OC)n2)cc1,0.002 µM,0.009 µM,0.0078 µM,1.86 min,1.76 min
COc1ccc(Cn2c(CCc3ccccc3)nnc2[C@@H](Cc2c[nH]c3ccccc23)NC(=O)c2ncccc2C(=O)c2ccccc2)cc1,0.24 µM,0.313 µM,0.23 µM,1.88 min,1.83 min
COc1ccc(Cn2c(CCc3ccccc3)nnc2[C@@H](Cc2c[nH]c3ccccc23)NC(=O)c2ccc(Cl)nc2)cc1,0.13 µM,0.771 µM,1.01 µM,1.8 min,1.52 min

# Results, then the compound that gave them:
IC50 [1],IC50 [2],IC50 [3],Retention_time [4],Retention_time [5],Compound
0.0034 µM,0.0075 µM,0.0054 µM,1.82 min,1.74 min,COc1ccc(Cn2c(CCc3ccccc3)nnc2[C@@H](Cc2c[nH]c3ccccc23)NC(=O)c2cccc(C)n2)cc1
0.38 µM,0.427 µM,0.671 µM,1.58 min,1.35 min,COc1ccc(Cn2c(CCc3ccccc3)nnc2[C@@H](Cc2c[nH]c3ccccc23)NC(=O)c2cccnc2N)cc1
0.042 µM,0.079 µM,0.112 µM,1.73 min,1.59 min,COc1ccc(Cn2c(CCc3ccccc3)nnc2[C@@H](Cc2c[nH]c3ccccc23)NC(=O)c2cccc[n+]2[O-])cc1
0.25 µM,0.193 µM,0.51 µM,1.76 min,1.66 min,COc1ccc(Cn2c(CCc3ccccc3)nnc2[C@@H](Cc2c[nH]c3ccccc23)NC(=O)c2cccnc2Br)cc1
0.006 µM,0.021 µM,0.025 µM,1.55 min,1.5 min,COc1ccc(Cn2c(CCc3ccccc3)nnc2[C@@H](Cc2c[nH]c3ccccc23)NC(=O)c2cccc(N)n2)cc1
0.22 µM,0.828 µM,–,–,–,COc1ccc(Cn2c(CCc3ccccc3)nnc2[C@@H](Cc2c[nH]c3ccccc23)NC(=O)c2ccncc2)cc1
0.24 µM,0.108 µM,0.165 µM,1.86 min,1.82 min,COc1ccc(Cn2c(CCc3ccccc3)nnc2[C@@H](Cc2c[nH]c3ccccc23)NC(=O)c2ncccc2O)cc1
0.122 µM,0.411 µM,0.337 µM,1.61 min,1.57 min,COc1ccc(Cn2c(CCc3ccccc3)nnc2[C@@H](Cc2c[nH]c3ccccc23)NC(=O)c2cccnc2)cc1
–,0.006 µM,0.0045 µM,–,–,COc1ccc(Cn2c(CCc3ccccc3)nnc2[C@@H](Cc2c[nH]c3ccccc23)NC(=O)c2ccccn2)cc1
0.003 µM,0.0088 µM,0.007 µM,1.73 min,1.67 min,COc1ccc(Cn2c(CCc3ccccc3)nnc2[C@@H](Cc2c[nH]c3ccccc23)NC(=O)c2ncccc2F)cc1
0.002 µM,0.0021 µM,0.0021 µM,1.84 min,1.67 min,COc1ccc(Cn2c(CCc3ccccc3)nnc2[C@@H](Cc2c[nH]c3ccccc23)NC(=O)c2cccc(F)n2)cc1
